Most compounds without a hit are left out; they make up all but 2% or so of the library.
GSTO1 counter: GSTO1 inhibition, counter-screen for RBBP9 inhibitors | P78417 | recombinant GSTO1, activity-based probe fluorescence polarization | inhibition, % at 5.96 µM | 300,000 tested, 1.1% active | AID 1974;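 active means inhibition above the campaign mean inhibition plus 3 SD, cut at about 35% in these data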;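 further: 0% = GSTO1-1 with DMSO and 100% = wells lacking GSTO1-1 enzyme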
Apaf1 inhib: human Apaf-1 inhibition | O14727 | reconstituted apoptosome caspase-3 activity, DEVD-Rh110 fluorescence | inhibition, % at 20 µM | 330,000 tested, 0.71% active | AID 489030; active means inhibition of at least 40% at 20 µM;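 further: plate controls were DMSO wells for no effect and DEVD-CHO caspase inhibitor wells for full effect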
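Material: reconstituted apoptosome with Apaf-1, cytochrome c, caspase-9, procaspase-3, dATP / Buffer or medium: pH 7.5 Hepes buffer with CHAPS, BSA, DTT / Also added: cytochrome c with DEVD-Rh110 / Schedule: compound with Apaf-1, dATP, procaspase-3 30 min, then 50 min reaction, room temperature / Technique: rhodamine 110 fluorescence at Ex 480/Em 540 nm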
UCH37 inh: blocks the human deubiquitinase UCH37. purified proteasome/UCH37, Ub-AMC cleavage fluorescence. Q9Y5K5. inhibition, % (test concentration not listed). 330,000 tested, 0.33% active;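 active means mean inhibition over replicate wells above about 20%, limit read from the data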;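 further: 0% = compound-free wells with enzyme and 100% = wells lacking proteasome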
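Material: Human UCH37 enzyme supplied as purified proteasome complex | Schedule: 30 min compound-proteasome preincubation then 25 min substrate reaction, room temperature | Detection: AMC fluorescence from Ub-AMC cleavage, excitation 355 nm, emission 460 nm | Benchmarks: Wells without proteasome as full block, compound-free enzyme plus substrate as uninhibited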
PP5 inh: inhibitors of human protein phosphatase 5 (PP5) | P53041 | inhibition, % at 6.7 µM | 320,000 tested, 0.18% active | purified PP5c, OMFP substrate fluorescence;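 active means inhibition above the campaign's mean inhibition across all tested compounds plus 3 SD, cut at about 9.5% in these data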;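 further: 0% = DMSO only and 100% = 100 µM cantharidin control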
Target sequence (P53041 whole entry, looked up): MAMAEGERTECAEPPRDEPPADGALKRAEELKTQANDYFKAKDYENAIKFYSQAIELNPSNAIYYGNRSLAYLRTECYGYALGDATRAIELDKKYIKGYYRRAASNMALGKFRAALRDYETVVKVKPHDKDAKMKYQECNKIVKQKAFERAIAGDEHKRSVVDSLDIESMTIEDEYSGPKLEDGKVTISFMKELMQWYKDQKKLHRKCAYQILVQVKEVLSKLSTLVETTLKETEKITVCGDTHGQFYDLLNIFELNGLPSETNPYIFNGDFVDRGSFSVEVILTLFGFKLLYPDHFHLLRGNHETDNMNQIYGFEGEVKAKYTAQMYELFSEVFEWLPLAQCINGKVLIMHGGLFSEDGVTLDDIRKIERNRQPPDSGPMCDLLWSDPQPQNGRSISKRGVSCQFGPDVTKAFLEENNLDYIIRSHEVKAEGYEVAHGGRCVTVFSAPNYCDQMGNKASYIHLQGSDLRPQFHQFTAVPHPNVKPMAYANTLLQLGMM
PAD4 inh: PAD4 (human) enzyme inhibition | Q9UM07 | recombinant PAD4, RCA probe fluorescence polarization | inhibition, % at 6.36 µM | 330,000 tested, 0.41% active | AID 485272;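 active means percent inhibition above a cutoff equal to the mean of all tested compounds plus 3 SD, cut at about 15% in these data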;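 further: 0% = PAD4 with RCA probe and DMSO and 100% = probe without PAD4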
CTSL1 counter: cathepsin L1 inhibition, PFM18AAP counter-screen; recombinant F. hepatica cathepsin L1, Z-Leu-Arg-MCA fluorescence; inhibition, % at 5.96 µM; 300,000 tested, 0.49% active; AID 1906;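 active means inhibition above the mean of all tested compounds plus 3 SD, set per screening campaign, cut at about 17% in these data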;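 further: 0% = plate median of test compound wells and 100% = 1 µM Z-Phe-Ala-diazomethylketone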
PP5 inh confirm: confirmation of human PP5 phosphatase inhibitors; inhibition, % at 6.7 µM; Purified PP5, fluorogenic phosphatase substrate, fluorescence; shares compounds with PP5 inh; 460 tested, 22% active; in the data active means inhibition above about 9.5%
PP1 counter 3x: counter-screen for PP5 inhibitors: human PP1 phosphatase inhibition; shares compounds with PP5 inh; PP1 enzyme, fluorescent phosphatase substrate; inhibition, % at 6.7 µM; 460 tested, 4% active; AID 2355; in the data active means inhibition above about 16%
An asterisk follows results filed as active; / = no result given.

SMILES	GSTO1 counter	Apaf1 inhib	UCH37 inh	PP5 inh	PAD4 inh	CTSL1 counter	PP5 inh confirm	PP1 counter 3x
O=C(NNc1ccc(C(F)(F)F)cc1[N+](=O)[O-])c1ccc(NS(=O)(=O)c2ccc(F)cc2)cc1	5	/	2	10*	2	4	3	3
CN(CCCCCC(=O)C=NO)Cc1ccccc1	/	/	1	/	/	/	/	/
Cc1cc(C)cc(OCC(=O)N(C)CC(=O)Nc2ccc(Cl)c(C(F)(F)F)c2)c1	/	22	2	10*	3	/	5	7
Nc1ccc(N=Nc2ccccc2O)c(N)c1	31	14	10	12*	13	2	1	-2
Cc1ccc(C=NN2CCN(c3ccccc3)CC2)cc1	/	/	1	/	/	/	/	/
O=C(Nc1ccc(OC(F)(F)F)cc1)C1CCCN(C(=O)c2ccc(Cl)cc2)C1 (configuration not stated)	/	21	4	14*	8	/	4	3
CC(=NOC(=O)c1ccc(Cl)c(Cl)c1)c1sc(C)nc1C	/	/	7	/	/	/	/	/
O=S(=O)(c1ccc(OC(F)(F)F)cc1)N1CCC(O)(c2cccc(C(F)(F)F)c2)CC1	7	25	6	11*	4	7	7	8
Cc1onc(-c2c(Cl)cccc2Cl)c1C(=O)N/N=C(\N)COc1ccc(Cl)cc1	-13	2	/	12*	0	2	0	7
O=C(C(Cc1ccccc1)N1C(=O)C2C3C=CC(C3)C2C1=O)N1CCCCCC1 (configuration not stated)	-1	-1	7	-1	5	4	/	/
O=S1(=O)N=C(N(CCO)N=Cc2ccc(Cl)cc2)c2ccccc21	/	/	-43	/	/	/	/	/
O=C(Nc1ccc(C2CCCCC2)cc1)C1CCN(c2ncccn2)CC1	1	-9	3	10*	0	0	-4	-3
Cc1cccc(NC(=S)NCCc2ccccc2)c1C	-1	8	2	2	-1	-3	/	/
COC(=O)c1ccc(NC(=O)C2C3C=CC(C3)C2C(=O)O)cc1 (configuration not stated)	-5	7	3	-4	-3	-5	/	/
O=C(Nc1ccc(Br)cc1)c1cccn1-c1ncc(C(F)(F)F)cc1Cl	-4	12	2	11*	-5	-3	6	4
O=C(NCC1CCCO1)c1coc2nc3ccccc3nc12 (configuration not stated)	0	5	-26	0	-28	5	/	/
COc1ccc(Nc2sc(C(=O)Nc3cccc(Cl)c3)c(N)c2C(=O)Nc2ccccc2OC)cc1	-35	/	/	12*	-6	4	1	6
COc1ccc(C=NN2CCN(Cc3ccccc3)CC2)cc1	/	/	3	/	/	/	/	/
Cc1ccc(NC(=O)C2C3C=CC(O3)C2C(=O)O)cc1C (configuration not stated)	0	3	/	23*	-1	9	4	23*
CC(C)NC(=O)c1ccccc1NC(=O)CCc1ccccc1	5	-3	2	10*	-4	0	-2	-3
COc1ccc(C(=O)Nc2ccc(S(=O)(=O)NC(C)=O)cc2)cc1	0	-11	-1	12*	4	3	-7	-5
CC(C)(C)NC(=O)CSc1nc2cccnc2n1C1CCCCC1	4	4	-2	14*	1	-2	0	1
COC(=O)c1sc(N)c(C(=O)OC)c1COC(=O)c1c(C)noc1C	-5	-16	-1	10*	-1	0	-3	-4
NC(=S)N/N=C\c1ccccc1OCc1ccccc1	-6	7	/	-1	-1	12	/	/
CCOc1ccc(NC(=O)c2ccccc2OCC(=O)c2ccc(C)cc2)cc1	2	4	3	9.8*	-6	-2	2	-2
SMILES	GSTO1 counter	Apaf1 inhib	UCH37 inh	PP5 inh	PAD4 inh	CTSL1 counter	PP5 inh confirm	PP1 counter 3x
C#CCOCCOCCOCCNc1nc(N2CCOCC2)nc(N2CCN(C(=O)CCCCCCCCCCNC(=O)[C@@H]([C@H](C)CC)n3cc(CCCCCN)nn3)CC2)n1	2	20	4	0	-3	-3	/	/
COC(=O)c1sc2cc(C(F)(F)F)cnc2c1-c1cccnc1	-3	29	5	12*	1	1	-5	-3
CC(=NO)C(C)=NNC(=O)c1ccccn1	/	/	4	/	/	/	/	/
Cc1nnc(NC(=O)C2C3C=CC(O3)C2C(=O)O)s1 (configuration not stated)	4	2	/	16*	1	-4	16*	13
NC(=NOC(=O)c1ccc(Cl)c([N+](=O)[O-])c1)c1ccccn1	/	/	3	/	/	/	/	/
Cc1ccc(S(=O)(=O)Nc2ccc(O)c(Sc3ncn[nH]3)c2)cc1	14	2	1	3	-5	-6	/	/
COc1ccc(S(=O)(=O)n2oc(=O)cc2-c2ccccc2)cc1	-1	1	4	0	1	0	/	/
CC(C)(C)OC(=O)NCCCC[C@H](NC(=O)c1[nH]cnc1C(=O)Nc1ccccc1)C(=O)OC(C)(C)C	-6	19	4	11*	-3	7	8	8
Cc1cc(=O)[nH]c(NN=Cc2ccc(O)c(O)c2)n1	/	/	8	/	/	/	/	/
COc1ccccc1NC(=O)Cn1nc(-c2ccncc2)nc1SCC(=O)NC1CCCC1	5	0	3	11*	0	-2	-7	-7
COc1ccc(N2CCN(CCNC(=O)CCNS(=O)(=O)c3cccs3)CC2)cc1	-1	5	-3	2	2	-2	/	/
COc1ccc(Cl)cc1N(CC(=O)NN=Cc1ccc(OC(C)C)cc1)S(=O)(=O)c1ccc(C)c([N+](=O)[O-])c1	/	/	3	/	/	/	/	/
CCC(=NNc1nncc2ccccc12)c1ccc(F)cc1	/	/	5	/	/	/	/	/
O=C(O)c1ccccc1Nc1cc(Cl)c2nonc2c1[N+](=O)[O-]	30	-2	16	2	-1	1	/	/
O=S(=O)(c1cccs1)N1CN(Cc2ccc(Cl)cc2)c2nc3ccccc3nc21	-2	20	0	0	-2	4	/	/
CC(C)COC(=O)N1CC(O)CC1C(=O)O (configuration not stated)	4	-2	-1	11*	0	2	-1	-2
Cc1nc2ccccc2n1CC(=O)NN=Cc1cccnc1	/	/	4	/	/	/	/	/
O=C(Nc1ccc(O)cc1)C1CCCO1 (configuration not stated)	0	-3	0	11*	-1	-2	-2	-4
Cc1ccc(C(=O)NC(C)c2ccccc2)o1 (configuration not stated)	1	-1	3	11*	-5	-5	-4	-2

Screening results deposited in PubChem by several laboratories.
